Bioassay records deposited in PubChem BioAssay by several laboratories.
Compounds with a hit are over-represented: about 1.7% of the library has one in this group of screens.
Vif imaging = inhibitors of HIV Vif. AID 602346. hit rate 0.35% among 340,000. HEK293T cells, Vif self-association by quenched fluorescence, imaging, 24 h. inhibition, % at 7.49 µM; in the data active means inhibition above about 50%, passing the limit was not always enough; inconclusive means no clear call, values can overlap the other calls; inactive means below about 31%
RanGTP-Impb inh = inhibitors of RanGTP-importin-beta interaction, primary screen, biochemical, FRET, CFP-Ran, YFP-importin-beta, homogeneous | cell-free CFP-Ran/YFP-importin-beta FRET ratio | AID 2216 | inhibition, % (no concentration beside the values) | hit rate 1.1% among 300,000;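 active means more than half of the replicate wells show a fall in the fluorescence ratio signal beyond about 16%, limit read from the data, passing the limit was not always enough; inconclusive means exactly half of the replicate wells pass the set limit; inactive means fewer than half of replicates pass the limit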;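 further: 0% = DMSO wells and 100% = Ran loaded with GDP instead of GTP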
Runt-CBFb FRET = Runt domain-CBFb interaction inhibition; hit rate 0.46% among 220,000; AID 1496; Q01196+Q13951; Cerulean-Runt/Venus-CBFb FRET ratio 530/480, 1 h; inhibition, % at 20 µM;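 active means inhibition over about 50% at 20 µM in the single-dose screen, limit read from the data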;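 further: 0% = DMSO wells and 100% = excess unlabeled CBFb competitor control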
Target sequence (Q01196 whole entry, looked up, the tested form may be a part): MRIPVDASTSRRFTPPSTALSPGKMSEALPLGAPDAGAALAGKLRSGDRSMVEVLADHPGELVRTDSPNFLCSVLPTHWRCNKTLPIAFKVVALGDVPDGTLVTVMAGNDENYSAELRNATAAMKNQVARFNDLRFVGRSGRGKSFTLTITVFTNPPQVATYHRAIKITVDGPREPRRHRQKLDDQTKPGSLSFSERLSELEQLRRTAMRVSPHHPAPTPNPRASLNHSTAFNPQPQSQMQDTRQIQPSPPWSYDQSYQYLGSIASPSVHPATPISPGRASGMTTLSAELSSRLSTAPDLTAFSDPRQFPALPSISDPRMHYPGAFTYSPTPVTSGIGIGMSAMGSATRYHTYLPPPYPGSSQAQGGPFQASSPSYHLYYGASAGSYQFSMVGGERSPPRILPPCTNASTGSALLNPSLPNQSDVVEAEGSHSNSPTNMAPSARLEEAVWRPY
Target sequence (Q13951 whole entry, looked up, the tested form may be a part): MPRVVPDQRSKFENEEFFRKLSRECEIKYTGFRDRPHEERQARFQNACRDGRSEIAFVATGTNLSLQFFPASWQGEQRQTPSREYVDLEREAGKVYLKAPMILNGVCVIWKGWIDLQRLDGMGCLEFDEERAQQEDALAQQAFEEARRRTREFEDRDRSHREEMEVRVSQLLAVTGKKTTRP
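System: Cerulean-labeled Runt domain protein | Quantity: 100 nM of each labeled protein | Schedule: 1 h compound exposure, room temperature | Detection: Fluorescence energy transfer, 422 nm excitation, 530/480 nm emission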
Rce1 inhib = yeast Ras-converting enzyme inhibition. Q03530. yeast membranes, quenched prenylated peptide cleavage fluorescence. calls only. hit rate 0.27% among 290,000;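 active means fall in fluorescence gain of 50% or more versus controls, with final raw signal at or below 3038400; inconclusive means same 50% fall but final raw signal above 3038400; inactive means fall in fluorescence gain under 50%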;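 further: plate controls were neutral control wells for no effect and wells lacking membranes for full effect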
Runt-SMMHC FRET = inhibitors of human RUNX1 Runt domain binding to CBFb-SMMHC; Cerulean-Runt/Venus-CBFb-SMMHC FRET ratio 530/480, 1 h; inhibition, % at 20 µM; hit rate 0.74% among 220,000; AID 1434;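 active means mean inhibition across duplicate retests at 20 µM reaching about 50%, limit read from the data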;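 further: 0% = DMSO wells and 100% = wells with excess untagged CBFb-SMMHC; inhibitors lower the FRET ratio by blocking Runt binding to CBFb-SMMHC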
* = called active by the depositor; i = inactive; ? = inconclusive; · = not tested or not shown; + = active, no number.

SMILES	Vif imaging	RanGTP-Impb inh	Runt-CBFb FRET	Rce1 inhib	Runt-SMMHC FRET
N#C/C(=C(/O)CCCl)c1ccccn1	-11.0	21.5*	48.8	i	92.5*
O=C(NCc1ccccc1)c1cccc2c1C(=O)c1ccc(/C=C/c3ccccc3)cc1S2(=O)=O	3.8	·	·	·	·
Cc1nn(C)cc1C1C(C#N)=C(N)N(c2cccnc2)C2=C1C(=O)CCC2 (stereo unspecified)	0.3	2.2	-1.3	i	0.7
CCOC(=O)c1cc2c(=O)n3cc(C)ccc3nc2n(Cc2cccnc2)c1=N	·	·	10.5	·	41.7
CN1CCc2c(sc3nc(SCC(=O)NCc4ccco4)n(-c4ccccc4)c(=O)c23)C1	-3.1	25.4*	·	i	·
O=C(O)c1ccc(CN(c2ccccn2)S(=O)(=O)c2ccccc2)cc1	-2.2	-5.7	-0.7	+	3.8
Cc1ccc(-c2csc(NC(=O)c3ccc4c(=O)n5c(nc4c3)CCCCC5)n2)cc1	-5.5	1.7	-11.3	i	-6.5
N#Cc1c(NC(=O)/C=C/C(=O)O)sc2c1CCN(Cc1ccccc1)C2	6.5	140.9*	·	i	·
O=S(=O)(c1ccc2ccccc2c1)N1CCN(CCO)CC1	21.3	-3.9	·	i	·
Cn1cc(/C=C/C(=O)c2ccccc2)c2ccccc21	-9.8	35.5*	0.0	i	5.4
CC(C)CNC(=S)N(Cc1ccco1)Cc1cc2cc3c(cc2[nH]c1=O)OCCO3	0.9	1.8	-9.2	i	-2.3
CCOC(=O)/C(C#N)=C/c1c(Oc2cccc(C)c2)nc2c(C)cccn2c1=O	-4.7	-5.6	-4.7	i	63.3
Cc1cccc2cc(C#N)c(N3CCC(O)CC3)nc12	-2.2	28.5*	35.5	i	70.6*
COc1ccc([N+](=O)[O-])cc1NC(=O)CSc1nccc(C)n1	-0.5	-1.8	-0.1	i	-6.3
CC(C)c1c(C(=O)N/N=C/c2ccco2)nnn1-c1nonc1N	-2.7	-1.2	·	i	·
Cc1cccn2c(=O)c3cc(C(=O)NC4CCS(=O)(=O)C4)sc3nc12 (stereo unspecified)	10.5	4.6	5.9	i	8.6
CCCCN(C)C1=CC2=CC(=C(C#N)C#N)CCC2CC1 (stereo unspecified)	-2.4	92.0*	28.5	i	58.5*
CCCCNc1c(-c2ccc(SC(C)CC)c(OC)c2)nc2ccc(C)cn12 (stereo unspecified)	-11.1	3.0	·	+	·
C/C(O)=c1/ccc2cccc3nc(C)nc1c23	·	53.7*	-13.4	i	·
CCN1C(=O)CC(C(=O)OC)=C1C	3.8	-2.8	1.1	i	-2.0
O=S(=O)(NC1=NCCC1)c1ccc(F)cc1F	-6.2	-0.5	-0.3	i	0.1
O=C(O)CC(Cc1ccc(Br)cc1)C(=O)Nc1ccccc1 (stereo unspecified)	18.9	-0.5	·	i	·
CC(C)c1ccc(N(CC(=O)NCCSCc2ccco2)S(C)(=O)=O)cc1	-0.4	-0.1	-3.4	i	0.6
Cc1cc(NC(=S)N(Cc2ccc(Br)cc2)Cc2ccc(C(=O)O)cc2)ccc1Cl	-0.7	2.3	-13.6	i	-9.9
CC(C)CNC(=S)NC1CCCC1	62.5*	4.8	0.5	i	-4.4
SMILES	Vif imaging	RanGTP-Impb inh	Runt-CBFb FRET	Rce1 inhib	Runt-SMMHC FRET
CCn1nc(NC(=O)COC)c2cc3cccc(C)c3nc21	-13.4	43.8*	·	i	·
Cc1cccc(NC(=O)CSCC(=O)Nc2ccccc2N2CCCC2)c1	0.5	0.1	·	i	·
CCN(CC)c1ccc(/C=C(\C#N)c2ccccn2)cc1	3.4	44.6*	-21.2	i	-44.9
Nc1nc2n[nH]nc2c(=O)[nH]1	?	4.6	·	+	·
Fc1ccc(-c2nc3ccccn3c2NCc2ccc3c(c2)OCO3)cc1	-8.6	1.8	0.7	i	-3.2
N#CCC(=O)Nc1ccc(C(=O)OCC(=O)NC2CCCc3ccccc32)cc1 (stereo unspecified)	-2.9	·	·	·	·
N#CC(C#N)=C1C=C2C=C(N3CCCCC3)CCC2CC1 (stereo unspecified)	·	·	-50.4	·	77.2*
CCN(CC)c1ccc2nc3c4ccccc4c(=O)cc-3oc2c1	·	-1.1	·	i	·
CC1Cc2cc(S(=O)(=O)N3CCC(C(=O)N4CCN(c5ccccc5F)CC4)CC3)ccc2N1C(=O)C1CC1 (stereo unspecified)	-3.0	-3.1	·	i	·
CCOc1ccccc1C1C2=C(COC2=O)Nc2cc3c(cc21)OCO3 (stereo unspecified)	80.7*	0.1	-0.8	i	3.4
Cn1nnnc1Sc1ncnc2scc(-c3ccc(F)cc3)c12	52.3*	1.3	·	i	-3.3
COC(CNC(=O)c1ccc2nc(-c3cccs3)c(-c3cccs3)nc2c1)OC	-11.8	43.1*	21.0	i	15.6
CCCCCC(=O)Nc1ccc(C(=O)COC(=O)c2ccccn2)cc1	14.9	-6.6	·	i	·
O=C(Nc1ccc(S(=O)(=O)NCC2CCCO2)cc1)c1cccc(F)c1 (stereo unspecified)	-5.1	-0.7	·	i	·
CCOc1ccc(C(=O)COC(=O)c2nc3nccc(C)n3n2)cc1	0.0	·	·	·	·
CN1CCc2c(sc3nc(NCCO)n(-c4cccc(Cl)c4)c(=O)c23)C1	-16.9	92.2*	·	i	·
CC12CCC(=O)C=C1CCC1C2CCC2(C)C1CC1C3C(=O)N(Cc4ccccc4)C(=O)C3CC(=O)C12 (stereo unspecified)	5.1	·	·	·	·
CCNC(=S)N/N=C/c1sc(N2CCCCC2)nc1-c1cccs1	68.8*	0.1	-16.7	i	-56.4
CC(=O)N1N=C(c2cccs2)CC1c1cccs1 (stereo unspecified)	9.8	-0.1	-0.1	i	1.3
Cc1ccc(C(CC(=O)O)NC(=O)CN2C(=O)c3ccccc3C2=O)cc1 (stereo unspecified)	3.5	69.7*	·	i	·
Cn1c(-c2cc3ccc(OC(=O)C(C)(C)C)cc3oc2=O)nc2ccccc21	-9.1	149.5*	11.8	i	-13.8
O=S(=O)(c1ccccc1)N(Cc1ccccc1)c1ccccn1	-4.6	0.3	3.5	i	0.4
Cc1nnsc1-c1onc(C)c1C(=O)O/N=C/c1ccc(Cl)cc1	-5.7	-1.4	-0.5	i	-4.2
COc1ccc(CNC(=O)c2cc(C)nn2-c2ccccc2)cc1	-4.7	3.6	0.6	i	-1.9
CC1(c2nnc(-c3ccc(F)cc3)o2)CC(c2cccc(Cl)c2)=NO1 (stereo unspecified)	-1.1	-1.6	0.7	i	1.1
COc1ccccc1-c1cccc2nccn12	66.8*	·	·	·	·
Cc1ccc(-c2nc(C)sc2CC(=O)OCC(=O)Nc2ccc(F)c(Cl)c2)cc1	-17.2	-1.5	·	i	·
Cc1nn(C)cc1/C=C/C(=O)c1ccccc1	-2.6	2.5	1.2	i	2.1
COC(=O)c1ccccc1NC(=O)CSc1ncn[nH]1	8.2	5.9	-1.4	i	-1.5
Cc1cc(C)c2c(=O)n(CC(=O)N3CCC(N4CCCCC4)CC3)sc2n1	-6.0	-1.6	-10.1	i	64.4*
